Measured values pooled from the literature.
Organism: Nakaseomyces glabratus
Read-out: microbial growth
Strain: ATCC90030

| Compound | technique | time | IC50 |
| --- | --- | --- | --- |
| O=C(O)c1nc2ccccc2c(=O)n1Cc1cn(-c2ccccc2Cl)nn1 | broth dilution | 24 h | 266 µg/mL |
| C[C@@H]1[C@H](O)[C@@H](C)/C=C/C=C/C=C/C=C/C=C/C=C/C=C/[C@H](O[C@@H]2O[C@H](C)[C@@H](O)[C@H](N)[C@@H]2O)C[C@@H]2O[C@](O)(C[C@@H](O)C[C@@H](O)[C@H](O)CC[C@@H](O)C[C@@H](O)CC(=O)O[C@H]1C)C[C@H](O)[C@H]2C(=O)O | – | – | 390 nM |
| CCCCCOc1c(OC)cc(NC(C)CCCNC(=O)C(N)C(C)CC)c2nc(C(C)(C)C)ccc12 (stereo not shown) | – | – | 15.2 µg/mL |
| O=C(O)c1ccc(-n2cc(Cn3c(C(=O)O)nc4ccccc4c3=O)nn2)cc1 | broth dilution | 24 h | 522 µg/mL |
| CCCCCCCCCCCCCC(O)CC(O)CO (stereo not shown) | broth dilution | – | > 200 µg/mL |
| CCCCCOc1c(OC)cc(NC(C)CCCNC(=O)C(N)Cc2cc3ccccc3[nH]2)c2nc(C(C)(C)C)ccc12 (stereo not shown) | – | – | 9.72 µg/mL |
| C#CCCCCCCCCCCCC(O)CC(O)CO (stereo not shown) | broth dilution | – | > 200 µg/mL |
| CCOC(=O)c1nc2ccccc2c(=O)n1Cc1cn(-c2cccc(C)c2)nn1 | broth dilution | 24 h | 395 µg/mL |
| COc1cc(NC(C)CCCN)c2nc(C(C)(C)C)ccc2c1Oc1ccc(Cl)c(Cl)c1 (stereo not shown) | – | – | 19.4 µg/mL |
| C[C@@H]1[C@H](O)[C@@H](C)/C=C/C=C/C=C/C=C/C=C/C=C/C=C/[C@H](O[C@@H]2O[C@H](C)[C@@H](O)[C@H](N)[C@@H]2O)C[C@@H]2O[C@](O)(C[C@@H](O)C[C@@H](O)[C@H](O)CC[C@@H](O)C[C@@H](O)CC(=O)O[C@H]1C)C[C@H](O)[C@H]2C(=O)O | broth dilution | – | 0.39 µg/mL |
